The values below come from ChEMBL document CHEMBL5055621, “Synthesis and Characterization of the Novel Rodent-Active and CNS-Penetrant P2X7 Receptor Antagonist Lu AF27139” (J Med Chem, 2021).

Data set [1] in a line: Apparent permeability across apical to basolateral side in MDCK-MDR1 cells by LC-MS/MS analysis. Conditions: dog.
For data set [2], the target named is T1, P2X purinoceptor 7 (Rattus norvegicus, UniProt Q64663).
T1 sequence (Q64663 whole entry): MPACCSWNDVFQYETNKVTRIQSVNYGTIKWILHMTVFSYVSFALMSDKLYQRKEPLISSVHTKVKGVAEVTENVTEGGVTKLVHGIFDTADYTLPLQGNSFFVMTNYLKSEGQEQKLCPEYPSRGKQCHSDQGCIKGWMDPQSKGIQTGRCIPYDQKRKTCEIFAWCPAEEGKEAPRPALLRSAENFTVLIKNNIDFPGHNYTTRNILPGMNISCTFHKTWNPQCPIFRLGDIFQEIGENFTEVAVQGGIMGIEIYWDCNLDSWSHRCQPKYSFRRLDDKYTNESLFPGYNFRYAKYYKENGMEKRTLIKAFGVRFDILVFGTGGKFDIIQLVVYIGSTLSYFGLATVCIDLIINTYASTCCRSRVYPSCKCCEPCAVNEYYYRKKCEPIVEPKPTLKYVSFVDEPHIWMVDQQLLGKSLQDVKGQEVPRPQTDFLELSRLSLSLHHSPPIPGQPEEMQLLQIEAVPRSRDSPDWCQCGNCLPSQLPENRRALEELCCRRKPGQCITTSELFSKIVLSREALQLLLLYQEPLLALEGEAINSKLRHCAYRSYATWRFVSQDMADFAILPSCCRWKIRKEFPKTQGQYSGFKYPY
In words: Antagonist activity at rat P2X7 receptor expressed in HEK293 cells assessed as inhibition of BzATP-induced calcium-flux measured after 60 mins by FLIPR analysis. The data set is classed as cell-based. In outline: (§1)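 Stable rat or mouse P2X7 HEK293 cells in HBSS/20 mM HEPES/2.5 mM probenecid/0.05% BSA, pH 7.4, were loaded with Fluo-4 NW (37 °C 30 min, RT 30 min). After 30 min at RT, calcium fluorescence was read by FLIPR; n ≥ 3.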

In data set [3] the target is T2, P2X purinoceptor 7 (Homo sapiens, UniProt Q99572).
T2 sequence (Q99572 whole entry): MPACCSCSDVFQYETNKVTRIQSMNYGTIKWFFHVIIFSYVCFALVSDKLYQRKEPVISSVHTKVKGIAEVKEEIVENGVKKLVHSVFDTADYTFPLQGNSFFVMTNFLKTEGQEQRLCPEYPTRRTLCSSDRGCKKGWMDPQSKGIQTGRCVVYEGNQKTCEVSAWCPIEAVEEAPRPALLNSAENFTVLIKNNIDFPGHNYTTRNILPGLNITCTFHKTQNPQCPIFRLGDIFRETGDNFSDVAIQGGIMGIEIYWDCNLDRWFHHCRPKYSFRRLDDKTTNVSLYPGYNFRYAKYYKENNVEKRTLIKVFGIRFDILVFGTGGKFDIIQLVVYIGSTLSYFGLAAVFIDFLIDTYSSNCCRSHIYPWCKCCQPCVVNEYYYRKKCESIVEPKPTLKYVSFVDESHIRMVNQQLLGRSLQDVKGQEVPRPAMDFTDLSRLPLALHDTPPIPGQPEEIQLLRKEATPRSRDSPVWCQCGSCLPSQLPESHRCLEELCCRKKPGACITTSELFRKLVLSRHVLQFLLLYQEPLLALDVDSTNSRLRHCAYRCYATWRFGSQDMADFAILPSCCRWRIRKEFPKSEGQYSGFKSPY
In words: Antagonist activity at human P2X7 receptor expressed in HEK293 cells assessed as inhibition of BzATP-induced calcium-flux measured after 60 mins by FLIPR analysis. The data set is classed as cell-based.

In data set [4] the target is T3, P2X purinoceptor 7 (Mus musculus, UniProt Q9Z1M0).
T3 sequence (Q9Z1M0 whole entry): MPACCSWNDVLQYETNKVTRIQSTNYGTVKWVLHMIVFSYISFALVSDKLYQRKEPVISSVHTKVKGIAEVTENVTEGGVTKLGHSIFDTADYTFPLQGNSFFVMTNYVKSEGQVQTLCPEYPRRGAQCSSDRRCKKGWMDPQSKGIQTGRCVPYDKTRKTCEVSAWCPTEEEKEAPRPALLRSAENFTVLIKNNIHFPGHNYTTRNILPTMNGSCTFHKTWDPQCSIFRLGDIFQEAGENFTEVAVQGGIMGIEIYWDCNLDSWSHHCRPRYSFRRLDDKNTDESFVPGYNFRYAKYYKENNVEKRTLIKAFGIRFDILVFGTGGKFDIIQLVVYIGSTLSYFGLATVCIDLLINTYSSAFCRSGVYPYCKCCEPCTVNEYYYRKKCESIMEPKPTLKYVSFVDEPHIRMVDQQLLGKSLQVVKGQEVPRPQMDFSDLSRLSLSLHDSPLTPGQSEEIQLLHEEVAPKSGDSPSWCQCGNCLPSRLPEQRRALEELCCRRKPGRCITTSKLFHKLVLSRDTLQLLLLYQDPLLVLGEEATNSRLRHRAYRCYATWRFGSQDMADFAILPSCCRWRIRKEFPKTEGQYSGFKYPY
The experiment in a line: Antagonist activity at mouse P2X7 receptor expressed in HEK293 cells assessed as inhibition of BzATP-induced calcium-flux measured after 60 mins by FLIPR analysis. The class given is cell-based. In outline:
as §1

Data set [5] in a line: in vitro. Conditions: rat, liver microsomes. In general terms: Liver microsomes are a subcellular fraction often used to study metabolism.
Data set [6] can be described thus: in vitro. Particulars: human, liver microsomes.
Data set [7] has as its target T1, P2X purinoceptor 7. In words: Displacement of [3H]-A-804598 from rat P2X7 receptor expressed in HEK293 cell membrane by in vitro binding assay. The data set is classed as cell membranes. On the technique in general: Loss of bound radioactivity is the signal in a displacement assay; it reports binding, not function.
The nature of data set [8]: Efflux ratio of permeability across basolateral to apical side over apical to basolateral side in MDCK2-MDR1 cells. The data set is classed as ADME, cell-based, Canis lupus familiaris. Particulars: dog, MDCK-MDR1. The method, boiled down: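 MDR1-MDCK monolayers; permeability measured in both A-to-B and B-to-A directions, in triplicate. Efflux ratio taken as B:A over A:B permeation.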

The target of data set [9] is T2, P2X purinoceptor 7. In words: Displacement of [3H]-A-804598 from human P2X7 receptor expressed in HEK293 cell membrane by in vitro binding assay. The data set is classed as cell membranes.
The next data set has as its system THP-1. In words: Antiinflammatory activity against human THP-1 cells assessed as reduction in LPS and BzATP-induced IL-1beta release measured after 50 mins by microplate reader. The class given is functional, cell-based. Particulars: THP-1, 50 min. In outline: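 THP-1 cells were differentiated with IFN-γ 10 ng/mL for 48 h and primed with LPS (100 ng/mL final) for 3.5 h at 10k cells/well. Compound was added for 20 min, then BzATP (1 mM final) for 30 min at 37 °C. Supernatant IL-1β was read by human AlphaLISA.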

The target of data set [10] is T3, P2X purinoceptor 7. The experiment in a line: Displacement of [3H]-A-804598 from mouse P2X7 receptor expressed in HEK293 cell membrane by in vitro binding assay. The class given is cell membranes.

For orientation: IC50 means the concentration needed to halve the response being measured. Consider `COC[C@H](O)Cn1c(=O)cnn(-c2ccc(Cl)c(C(=O)NCC3(O)CCCCCC3)c2)c1=O` [CE-224535], for which the Papp A:B in data set [1] is 0.6 ×10⁻⁶ cm/s. The figures for the IC50 at P2X purinoceptor 7 [2], on P2X purinoceptor 7 [3] and at P2X purinoceptor 7 [4] were 470 nM, 0.76 nM and 660 nM, respectively.

`O=C(NC[C@@H](c1ccc(Cl)cc1)N1CCOCC1)c1sc(-c2ncccn2)nc1C(F)(F)F`: the 50% inhibitory concentration (IC50) on P2X purinoceptor 7 [2] amounted to 95 nM.

As usually defined, the CLint scaled is the capacity of the preparation to metabolise the compound, expressed as a volume cleared per time. One may read the Ki as the equilibrium dissociation constant of an inhibitor or competing ligand from its target. Turning to `O=C(NCC1(O)CCC(F)(F)CC1)c1cc(-c2ncc(F)cn2)ccc1Cl`, the intrinsic metabolic clearance (CLint scaled) at 1 h, 1 µM is 53.3 mL/min/kg in “in vitro [5]” and 7.83 mL/min/kg in the data set “in vitro [6]”. Also, in data set [1], the Papp A:B was 18 ×10⁻⁶ cm/s. The IC50 on P2X purinoceptor 7 [2] was 5500 nM; on P2X purinoceptor 7 [4], greater than 10000 nM. This compound also registered a Ki at P2X purinoceptor 7 [7] of 4800 nM.

The efflux ratio is a quotient of directional permeabilities that is used to spot active efflux. For `CN1C(=O)CC[C@H]1C(=O)NCc1cccc(C(F)(F)F)c1Cl` [GSK1482160], the CLint scaled at 1 h, 1 µM is 16.7 mL/min/kg in “in vitro [5]” and 5 mL/min/kg in “in vitro [6]”. For the same compound, the Papp A:B in data set [1] is 20 ×10⁻⁶ cm/s. The IC50 was found to be 1900 nM at P2X purinoceptor 7 [2], 20 nM on P2X purinoceptor 7 [3] and 2300 nM at P2X purinoceptor 7 [4]. Further, the inhibition constant (Ki) came to 510 nM at P2X purinoceptor 7 [7] and 5.7 nM at P2X purinoceptor 7 [9]. Also, in [8], the efflux ratio amounted to 0.72.

In “in vitro [5]”, `CN1CCc2c(cccc2C(=O)NCC2(N3CCN(c4ccccc4)CC3)CCCCC2)C1` gave a CLint scaled at 1 h, 1 µM of 200 mL/min/kg. For the same compound, the Papp A:B in data set [1] came out at 0.25 ×10⁻⁶ cm/s. Further, the efflux ratio in data set [8] was determined as 1.1.

Take `Clc1cccc(-c2nnnn2Cc2cccnc2)c1Cl`: the CLint scaled at 1 h, 1 µM in “in vitro [5]” is 767 mL/min/kg; in the data set “in vitro [6]”, 16.7 mL/min/kg. In addition, the results for the IC50 on P2X purinoceptor 7 [2], on P2X purinoceptor 7 [3] and at P2X purinoceptor 7 [4] were 910 nM, 2100 nM and 2900 nM, respectively. Further, the Ki at P2X purinoceptor 7 [7] was 200 nM; at P2X purinoceptor 7 [9] it was 68 nM.

For the compound `FC(F)(F)c1cccc(-c2nnnn2Cc2cccnc2)c1Cl`, the intrinsic metabolic clearance (CLint scaled) at 1 h, 1 µM is 417 mL/min/kg in “in vitro [5]” and 75 mL/min/kg in the data set “in vitro [6]”. For the same compound, in [1], the Papp A:B stood at 40 ×10⁻⁶ cm/s. Further, the IC50 with THP-1 worked out at 140 nM; at P2X purinoceptor 7 [2] it was 71 nM; at P2X purinoceptor 7 [3], 57 nM; at P2X purinoceptor 7 [4], 300 nM. Further, the Ki on P2X purinoceptor 7 [7] was 16 nM; on P2X purinoceptor 7 [9], 7.4 nM; at P2X purinoceptor 7 [10] it was 48 nM. For the same compound, the efflux ratio in data set [8] came to 0.77.

Regarding `COc1ccc(CC(=O)NC(N/C(=N/C#N)Nc2cccc3ncccc23)C(C)(C)C)cc1OC` (stereo not given), the Papp A:B in data set [1] came out at 0.2 ×10⁻⁶ cm/s. Besides, the IC50 on P2X purinoceptor 7 [3] is 81 nM; at P2X purinoceptor 7 [4], 250 nM. Affinity on P2X purinoceptor 7 [9] was put at a Ki of 130 nM.

For `O=C(Cc1cccc(C(F)(F)F)c1Cl)NC1COc2ncccc21` (stereo not given), the values for the CLint scaled at 1 h, 1 µM in the data set “in vitro [5]” and in “in vitro [6]” were 85 mL/min/kg and 26.7 mL/min/kg, respectively. In addition, in [1], the Papp A:B stood at 25 ×10⁻⁶ cm/s. For the same compound, the IC50 was 27 nM in the data set on THP-1, 260 nM on P2X purinoceptor 7 [2], 5.5 nM at P2X purinoceptor 7 [3] and 320 nM on P2X purinoceptor 7 [4]. Also, in data set [8], the efflux ratio worked out at 0.83. In addition, the Ki on P2X purinoceptor 7 [9] was determined as 5.6 nM; on P2X purinoceptor 7 [10] it was 100 nM.

Consider `O=C(NCC12CC3CC(CC(C3)C1)C2)c1cc(CCCNCCCO)ccc1Cl` [AZD9056], for which the figures for the intrinsic metabolic clearance (CLint scaled) at 1 h, 1 µM in the data set “in vitro [5]” and in “in vitro [6]” were 43.3 mL/min/kg and 20 mL/min/kg, respectively. Further, the Papp A:B in data set [1] was 0.7 ×10⁻⁶ cm/s. Besides, the figures for the IC50 on P2X purinoceptor 7 [2], on P2X purinoceptor 7 [3] and at P2X purinoceptor 7 [4] were 4.4 nM, 3.5 nM and 1700 nM, respectively. Moreover, the Ki worked out at 130 nM on P2X purinoceptor 7 [7] and 15 nM on P2X purinoceptor 7 [9]. The efflux ratio in [8] amounted to 17.

Consider `O=C(NCC1(N2CCN(c3ccccc3)CC2)CCOCC1)c1cccnc1Sc1ccccc1`, for which the results for the CLint scaled at 1 h, 1 µM in the data set “in vitro [5]” and in “in vitro [6]” were 433 mL/min/kg and 283 mL/min/kg, respectively. Moreover, in data set [1], the Papp A:B amounted to 11 ×10⁻⁶ cm/s. For the same compound, the IC50 at P2X purinoceptor 7 [2] was 4.7 nM; on P2X purinoceptor 7 [3], 35 nM; on P2X purinoceptor 7 [4], 0.65 nM. Besides, the affinity at P2X purinoceptor 7 [7], expressed as Ki, was 98 nM. The efflux ratio in data set [8] was 1.1.

On to `O=C(NCC1CCCCCC1)c1cn(CCO)c2ccccc12`, for which the CLint scaled at 1 h, 1 µM is 533 mL/min/kg in “in vitro [5]” and 883 mL/min/kg in “in vitro [6]”. Further, the Papp A:B in data set [1] was determined as 5.9 ×10⁻⁶ cm/s. The IC50 at P2X purinoceptor 7 [2] is 1500 nM; at P2X purinoceptor 7 [3] it was 72 nM; at P2X purinoceptor 7 [4], 240 nM. Moreover, the efflux ratio in data set [8] stood at 0.7.

Consider `C[C@H](N/C(=N/C#N)Nc1cccc2ncccc12)c1ccccc1`, for which the CLint scaled at 1 h, 1 µM was 71.7 mL/min/kg in the data set “in vitro [5]” and 23.3 mL/min/kg in the data set “in vitro [6]”. The Papp A:B in data set [1] came to 9.3 ×10⁻⁶ cm/s. For the same compound, the 50% inhibitory concentration (IC50) in the data set with THP-1 stood at 15 nM; at P2X purinoceptor 7 [2], 6.1 nM. Further, the Ki on P2X purinoceptor 7 [7] was 3.9 nM.
